According to ChEMBL document CHEMBL3588803, “Design, synthesis and pharmacology of 1,1-bistrifluoromethylcarbinol derivatives as liver X receptor β-selective agonists” (Bioorg Med Chem Lett, 2015):

Tests used:
[1] = Plasma concentration in CE-2 chow diet-fed golden Syrian hamster assessed as 4-(4-(1,1,1,3,3,3-Hexafluoro-2-hydroxypropan-2-yl)-2,6-di-n-propylphenoxy)-butanoic acid level at 100 mg/kg, po after 8 hrs by HPLC-LC-MS/MS method; format: ADME, organism-based, Mesocricetus auratus; details: in vivo
How it was run: (§1)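 Hamsters on chow diet received a single oral dose of 100 mg/kg. Heparin plasma was drawn from a forearm vein at 0.5, 1, 2, 3, 4, 6, 8, 10 and 24 h after dosing. Concentrations of parent drug and its carboxylic acid metabolite were measured in plasma.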

[2] = Plasma concentration in CE-2 chow diet-fed golden Syrian hamster assessed as 4-(4-(1,1,1,3,3,3-Hexafluoro-2-hydroxypropan-2-yl)-2,6-di-n-propylphenoxy)-butanoic acid level at 100 mg/kg, po after 4 hrs by HPLC-LC-MS/MS method; format: ADME, organism-based, Mesocricetus auratus; details: in vivo; how it was run: as §1
[3] = Plasma concentration in CE-2 chow diet-fed golden Syrian hamster assessed as 4-(4-(1,1,1,3,3,3-Hexafluoro-2-hydroxypropan-2-yl)-2,6-di-n-propylphenoxy)-butanoic acid level at 100 mg/kg, po after 3 hrs by HPLC-LC-MS/MS method; format: ADME, organism-based, Mesocricetus auratus; details: in vivo; how it was run: as §1
[4] = tested on: Hamster; assay: Increase in ABCA1 gene expression in Bio F1B hamster intestine at 10 to 100 mg/kg, po; format: functional, organism-based; details: Cricetinae
[5] = Plasma concentration in CE-2 chow diet-fed golden Syrian hamster assessed as 4-(4-(1,1,1,3,3,3-Hexafluoro-2-hydroxypropan-2-yl)-2,6-di-n-propylphenoxy)-butanoic acid level at 100 mg/kg, po after 24 hrs by HPLC-LC-MS/MS method; format: ADME, organism-based, Mesocricetus auratus; details: in vivo; how it was run: as §1
[6] = Plasma concentration in CE-2 chow diet-fed golden Syrian hamster at 100 mg/kg, po after 0.5 hrs by HPLC-LC-MS/MS method; format: ADME, organism-based, Mesocricetus auratus; how it was run: as §1
[7] = tested on: Hamster; assay: Increase in ABCA1 gene expression in Bio F1B hamster intestine at 10 mg/kg, po; format: functional, Cricetinae
[8] = Plasma concentration in CE-2 chow diet-fed golden Syrian hamster assessed as 4-(4-(1,1,1,3,3,3-Hexafluoro-2-hydroxypropan-2-yl)-2,6-di-n-propylphenoxy)-butanoic acid level at 100 mg/kg, po after 6 hrs by HPLC-LC-MS/MS method; format: ADME, organism-based, Mesocricetus auratus; details: in vivo; how it was run: as §1
[9] = tested on: Hamster; assay: Increase in ABCA1 gene expression in Bio F1B hamster intestine at 100 mg/kg, po; format: functional, Cricetinae
How it was run: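 Bio F1B hamsters were fed a high-fat, high-cholesterol diet and dosed orally. Gene expression was measured in intestine (ABCA1, ABCG5, ABCG8) and in peripheral blood (ABCA1).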

[10] = tested on: Hamster; assay: Increase in ABCA1 gene expression in Bio F1B hamster peripheral blood at 10 mg/kg, po; format: functional, Cricetinae

Cp [1]: 979 ng/mL
Cp [2]: 529 ng/mL
Cp [3]: 409 ng/mL
Cp [5]: 528 ng/mL
concentration at 0.5 h [6]: 310 nM
Cp [8]: 641 ng/mL
Compound: CCCc1cc(C(O)(C(F)(F)F)C(F)(F)F)cc(CCC)c1OCCCCN1C(=O)NC(C)(c2ccc(OC(C)C)cc2)C1=O (stereo not given)
Activity [4]: Dose-dependent effect
fold change (FC) [7]: 2.1
fold change (FC) [9]: 5.2
fold change (FC) [10]: 1
